In the library only some 3.4% were active in any assay of this set; here they are far more common.
ROMK mod: human ROMK K+ channel modulation, primary screen; P48048; Tet-inducible ROMK, thallium flux fluorescence; actives lie on both sides; B-score at 10 µM; 130,000 compounds, 2% hits;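 active = signal ratio slope over the read window, or its plate-corrected B-score, at least 3 SD from the plate mean, either direction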;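 also: B-score of the F/F0 ratio slope over 7 to 12 s after thallium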
Target sequence (P48048 whole entry, looked up): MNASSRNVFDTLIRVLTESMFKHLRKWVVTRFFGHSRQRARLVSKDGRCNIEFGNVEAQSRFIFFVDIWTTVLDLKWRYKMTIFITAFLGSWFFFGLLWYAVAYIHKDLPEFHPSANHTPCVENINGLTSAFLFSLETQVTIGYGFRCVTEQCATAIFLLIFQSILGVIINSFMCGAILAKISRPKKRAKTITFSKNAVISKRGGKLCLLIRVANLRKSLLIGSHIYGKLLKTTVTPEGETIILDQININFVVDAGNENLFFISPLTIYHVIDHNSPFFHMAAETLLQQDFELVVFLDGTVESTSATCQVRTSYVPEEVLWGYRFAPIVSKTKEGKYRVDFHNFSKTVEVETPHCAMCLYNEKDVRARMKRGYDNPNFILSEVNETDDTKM
p97 inhibitor: blocks human p97 ATPase activity; recombinant p97 ATPase, Kinase-Glo ATP luminescence, 3 h; inhibition, % at 8 µM; 220,000 compounds, 0.42% hits; AID 1481; in the data active = inhibition above about 15%
Redox H2O2 prof: compounds producing H2O2 with reducing agent – biochemical, NIH compound library profiling, artefact control for MLSCN library redox annotation, primary screen; DTT-dependent redox cycling H2O2, phenol red/HRP absorbance; 100% = 100 µM peroxide control, 0% = buffer; activation, % at 10 µM; 200,000 compounds, 0.03% hits; AID 878;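 active = activation of at least 50% relative to the plate's high and low controls in the primary single-dose screen; inactive = activation below 50%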;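 also: compound incubated with DTT at 0.8 mM final as the reducing agent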
PKD1 inh: PKD1 (human) kinase inhibition. Q15139. PKD1 kinase fluorescence polarization assay. 200,000 compounds, 0.056% hits. inhibition, % (test concentration not listed). AID 797; in the data active = inhibition above about 50%
KCC2 mod: KCC2 (human) Cl- transport modulation | KCC2 cells, thallium flux FluoZin-2 fluorescence | 190,000 compounds, 2.2% hits | Q9H2X9 | B-score of Tl+ flux slope (higher = more flux/activation; lower = inhibition) at 10 µM;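 active = thallium flux slope and its plate-corrected score both differing from the plate sample mean at a set confidence after two filtering rounds, in either direction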;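 also: slope of fluorescence scaled to starting intensity during 10 to 20 s after thallium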
Mdm2 ligase inh: blocks human Mdm2 ubiquitin ligase activity; Q00987; cell-based MDM2 ubiquitination luciferase reporter, 2 h; 0 = plate control, 100 = twice control, blank-subtracted; signal enhancement, % at 5 µM; 210,000 compounds, 0.11% hits;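 active = signal enhancement of 30% or more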;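 also: luminescence tracks abundance of the self-degrading MDM2-luciferase fusion protein; higher signal means inhibition of MDM2 E3 ligase activity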
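Assay system: stable mammalian line carrying autodegrading MDM2–luciferase fusion reporter; Input: 2000 cells in each well; Compound dosing: single-point 5 µM; Schedule: 2 h compound exposure at 37 °C; Signal: SteadyLite luciferase luminescence after 15 min room-temperature reagent incubation; Evaluation: % luminescence enhancement versus blank-corrected plate control mean; Benchmarks: plate controls and plate blanks.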
ROMK hit retest: confirmation of human ROMK potassium channel modulators; shares compounds with ROMK mod; normalized thallium flux (F/F0 slope) at 10 µM; 3,000 compounds, 54% hits; ROMK thallium flux, fluorescence ratio; hits give low values;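 active = Flux at 10 µM at least 3 SD below or above vehicle control mean in one or both replicates; inconclusive = no clear call, values can overlap the other calls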
A number is an active result; - = inactive; ? = inconclusive; . = no result shown.

SMILES	ROMK mod	p97 inhibitor	Redox H2O2 prof	PKD1 inh	KCC2 mod	Mdm2 ligase inh	ROMK hit retest
Cc1ccccc1OCC(=O)NC(=S)Nc1ccc2c3c(cccc13)CC2	.	-	-	-	-	-	.
CC(C)(C)n1ncc2c(=O)n(CC(=O)NCc3ccco3)cnc21	.	-	-	-	-	-	.
Cc1nnc(Sc2cc(NCCO)c([N+](=O)[O-])c3nonc23)s1	-7.2	-	-	-	-	-	0.057
Cc1cn2c(N)c(C=C3C=C(Cl)C(=O)C(Cl)=C3)c(=O)nc2s1	-6.15	-	-	-	-	-	0.025
CC(=O)Oc1oc(-c2ccccc2)nc1C=Nc1ccc(N(C)C)cc1	.	-	.	.	-	-	0.0597
COc1cccc(C(=O)N(C)c2nnc(-c3ccncc3)s2)c1	.	-	-	-	-	-	-
N#C/C(=C\c1ccc(N2CCOCC2)o1)c1nc2ccccc2[nH]1	.	-	-	-	-	-	.
N#CC1=C(N)C2=CCCC[C@H]2[C@H](c2cccc(F)c2)C1(C#N)C#N	-2.5	-	-	-	-	-	0.053
Cc1cccc(OCC(=O)Nc2ccccc2C(=O)N2CCOCC2)c1	3.1	-	-	-	-	.	?
COc1ccc(N2CCN(S(=O)(=O)Cc3ccccc3)CC2)cc1	.	-	-	-	-	-	.
O=C(Nc1cccc(S(=O)(=O)N2CCCCCC2)c1)c1ccc2c(c1)OCO2	-3.57	-	-	-	-	.	-
CCS(=O)(=O)c1ccc(O)c(NC(=O)Nc2ccccc2)c1	.	-	-	-	-	-	.
CCOc1ccc(NS(=O)(=O)c2ccc(OC)c(C)c2)cc1	-	-	-	-	-	-	.
O=C(c1nnsc1S(=O)c1ccc(Cl)cc1)N1CCOCC1 (stereo not given)	-6.3	-	-	-	-	-	0.052
COc1nccnc1NS(=O)(=O)c1ccc(N=Cc2c(C)[nH]n(-c3ccc(C)c(C)c3)c2=O)cc1	2.35	-	-	-	.	-	-
CCOC(=O)CNC(=O)Cn1cnc2sc(C)c(S(=O)(=O)N3CCC(C)CC3)c2c1=O	.	-	-	-	-	-	.
CCOc1ccc(C2C(C(=O)Nc3cc(C)on3)c3ccccc3C(=O)N2CCN2CCOCC2)cc1 (stereo not given)	-4.1	-	-	-	.	-	-
Cc1ccc(C(=O)C(c2ccccc2)N2Cc3ccccc3C2=N)cc1 (stereo not given)	-3	-	-	-	-	-	0.054
C=CCn1c(SCC(=O)N2CCc3ccccc3C2)nc2sc(CC)cc2c1=O	.	-	-	-	-	-	-
OCC1CCCCN1CCNCc1cn[nH]c1-c1cccc2ccccc12 (stereo not given)	.	-	.	.	-	-	.
N#Cc1c(N)n(CCOC(=O)c2cccc([N+](=O)[O-])c2)c2nc3ccccc3nc12	.	-	-	-	-	-	.
O=C(NC(=S)N1CCN(c2ccc([N+](=O)[O-])cc2)CC1)c1ccccc1F	-	-	-	-	-	-	.
O=C(O)c1cccc(N/N=C/C2=C(Cl)c3cc(Cl)ccc3SC2)c1	0.76	-	-	-	-	-	-
CCOC(=O)/C(=C/c1c(C)n(C)c2ccc([N+](=O)[O-])cc12)C(C)=O	-4.2	-	-	-	.	-	0.046
COC(=O)C1=C(N)OC2=C(C(=O)CC(C)(C)C2)C1c1cccnc1 (stereo not given)	4	-	-	-	-	-	-
SMILES	ROMK mod	p97 inhibitor	Redox H2O2 prof	PKD1 inh	KCC2 mod	Mdm2 ligase inh	ROMK hit retest
O=C(NCc1ccccc1)C(c1cccnc1)N(Cc1ccco1)C(=O)c1ccccn1 (stereo not given)	.	-	-	-	-	-	.
c1ccc(CCNc2nc(-c3ccccn3)nc3ccccc23)cc1	.	-	.	.	-	-	?
O=C(NNC(=S)NC(=O)c1ccco1)c1ccc(NC(=O)c2ccccc2)cc1	-	-	-	-	-	-	.
CC(=O)NCC(=O)OC(C)C(=O)Nc1ccc(C(C)=O)cc1 (stereo not given)	.	-	-	-	-	-	-
Cc1ccc(C)c(C(=O)COC(=O)c2cccc(N3C(=O)c4c(C)nc5ccccc5c4C3=O)c2)c1	.	-	-	-	-	-	.
Cn1c(=O)c([N+](=O)[O-])c(NCCc2ccccc2)c2ccccc21	.	-	-	-	-	-	.
Cc1occc1C(=O)Nc1ccc2c(c1)OCCO2	.	-	-	-	-	-	-
[O-]/[N+](=C\c1ccncc1)c1ccccc1	.	-	-	-	-	-	-
CC1(C)C2CC=C(/C=N/NC(=S)Nc3cccnc3)C1C2 (stereo not given)	-3.1	-	-	-	-	-	-
CCCn1c(N)nc2ccccc21	.	-	-	-	-	.	.
COc1ccc2[nH]c(CN3CCN(C(C)C)C(CCO)C3)c(C)c2c1 (stereo not given)	-7.8	-	-	-	-	-	-
Cc1cc(NC(=O)C(C)C)ncc1NC(=O)c1ccccn1	-	-	-	-	-	-	.
O=C(C1CCN(CCCc2ccccc2)CC1)N(CCc1ccccc1)Cc1ccccc1	-5	-	-	-	-	-	0.05
COc1cc(CC(=O)Nc2ccc3nc(C)sc3c2)cc(OC)c1OC	.	-	-	-	-	-	.
O=C(OCC(=O)N1CCc2ccccc21)c1nc(Cl)ccc1Cl	-	-	-	-	-	-	.
S=C(NCCc1ccccc1)NC1CC2CCC(C1)N2Cc1ccccc1 (stereo not given)	-2.33	-	-	-	-	-	0.0571
CC1=NNC(=O)C1C(c1cccc(O)c1)C(C#N)C#N (stereo not given)	-2.38	-	.	.	-	-	-
O=C(CSCc1ccc(Cl)cc1)Nc1ccccc1O	2.27	-	-	-	-	-	-
OC(CNC1CCCC1)COc1ccc(-c2ccccc2)cc1 (stereo not given)	-	-	-	-	-	.	.
Cc1nc(-c2ccc(S(=O)(=O)N3CCN(Cc4ccccc4)CC3)s2)cs1	-	-	.	.	-	-	.
Cc1ncoc1C(=O)Nc1ccc(Oc2ccccc2)cc1	-	-	-	-	.	-	.
N=c1oc2ccc3ccccc3c2cc1-c1nc(-c2ccccc2)cs1	.	-	-	-	-	-	0.048
C=CCNC(=O)/C(C#N)=C\c1cc(Cl)c(OCC)c(OC)c1	-2.9	-	-	-	-	-	0.044
c1ccc(-c2nc(N3CCCCCC3)c3ccccc3n2)nc1	-2.7	-	-	-	-	-	0.059
Cc1ccccc1C(=O)NC(=S)Nc1ccc(N2CCOCC2)cc1	-	-	-	-	-	-	.
CCOC(=O)c1c(C)oc2c1c(C=NCc1ccccn1)c(O)c1ccccc12	.	-	-	-	-	-	0.0638
COCCCNC(=O)c1c(N)n(/N=C/c2cccnc2)c2nc3ccccc3nc12	-	-	-	-	-	-	?
O=C(NCC1OCCc2ccccc21)c1ccco1 (stereo not given)	.	-	-	-	-	-	.
Cc1cc(-c2nnc(CCC(=O)N(C)Cc3ccsc3)o2)no1	-	-	-	-	.	-	.

From PubChem BioAssay
